Experimental data taken from ChEMBL document CHEMBL1156507, “The M18 aspartyl aminopeptidase of the human malaria parasite Plasmodium falciparum” (J Biol Chem, 2007).

tested on: not listed separately; test: Binding affinity against recombinant Plasmodium falciparum D10 M18AAP
In short: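 Recombinant His6-tagged PfM18AAP was expressed in baculovirus-infected Sf9 cells and purified on Ni-NTA-agarose. Enzyme (60 nM) was preincubated 30 min in 50 mM Tris-HCl, pH 7.5, then added to the fluorogenic substrate H-Asp-NHMec. Initial hydrolysis rates were read by fluorescence (ex 370 nm, em 460 nm) with inhibitor present.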

Row | SMILES | Ki [µM]
1 | CP(=O)(O)C(N)CC(=O)O (centres undefined) | 395
2 | NC(CCC(=O)O)P(=O)(O)c1ccccc1 (centres undefined) | > 2000
3 | CC(CP(=O)(O)C(N)CCC(=O)O)C(=O)O (centres undefined) | 42.7
4 | NC(CCP(=O)(O)O)P(=O)(O)O (centres undefined) | 4.4
5 | NC(CCCC(=O)O)P(=O)(O)O (centres undefined) | 105
6 | N[C@@H](CCC(=O)O)P(=O)(O)O | 0.34
7 | CC(CP(=O)(O)C(N)CC(=O)O)C(=O)O (centres undefined) | 183
8 | NC(CC(=O)O)P(=O)(O)O (centres undefined) | 27

tested on: Plasmodium falciparum; test: Binding affinity against recombinant Plasmodium falciparum D10 M18AAP at 1.83 mM
In short: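 Phosphonic/phosphinic amino-acid analogues and phosphinate dipeptides tested on rPfM18AAP in the fluorogenic assay: initial rate of H-Asp-NHMec hydrolysis (ex 370/em 460 nm) at pH 7.5, enzyme preincubated 30 min in 50 mM Tris-HCl; inhibited rates compared with an enzyme-plus-substrate control.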

Row | Activity [%] | SMILES
9 | 20 | NC(CCC(=O)O)P(=O)(O)c1ccccc1 (centres undefined)
